Measured values gathered from unrelated publications.
Each line is one published result; the experiments were not run side by side.
Target: Non-receptor tyrosine-protein kinase TNK1 (TNK1, Homo sapiens, UniProt Q13470)
One construct used (Q13470 1-666): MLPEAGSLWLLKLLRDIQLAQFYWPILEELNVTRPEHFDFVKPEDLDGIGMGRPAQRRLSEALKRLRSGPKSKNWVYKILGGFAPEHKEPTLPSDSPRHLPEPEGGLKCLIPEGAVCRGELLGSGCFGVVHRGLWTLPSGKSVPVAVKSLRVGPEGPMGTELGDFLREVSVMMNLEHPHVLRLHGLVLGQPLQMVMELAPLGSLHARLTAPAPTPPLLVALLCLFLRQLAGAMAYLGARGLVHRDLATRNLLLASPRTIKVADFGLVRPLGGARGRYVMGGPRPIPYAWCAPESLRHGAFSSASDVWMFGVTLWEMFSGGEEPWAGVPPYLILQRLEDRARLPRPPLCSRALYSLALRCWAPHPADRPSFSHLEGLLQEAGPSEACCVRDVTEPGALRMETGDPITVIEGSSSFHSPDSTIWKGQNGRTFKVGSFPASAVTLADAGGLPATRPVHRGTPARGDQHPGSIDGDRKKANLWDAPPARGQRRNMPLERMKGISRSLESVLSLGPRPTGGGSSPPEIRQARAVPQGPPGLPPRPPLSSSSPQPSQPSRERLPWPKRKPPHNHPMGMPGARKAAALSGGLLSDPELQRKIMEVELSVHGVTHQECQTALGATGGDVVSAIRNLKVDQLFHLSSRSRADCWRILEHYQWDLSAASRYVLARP

SMILES | test | setting | remaining binding
O=C(c1ccc(Nc2ncc(Cl)c(-c3ccc(Cl)s3)n2)cc1)N1CCC(N2CCCC2)CC1 | binding, competition with immobilised ligand | 1 µM | 13%
COc1ncc2cc3ccccc3nc2c1C#N | cell-free assay, competition with immobilised ligand | 5 µM | 100%
O=C(c1ccc(Nc2nccc(-c3cc4ccccc4s3)n2)cc1)N1CCC(N2CCCC2)CC1 | binding, competition with immobilised ligand | 1 µM | 27%
F[C@@H]1CCN(c2nccc(-c3cnn4ncccc34)n2)C1 | binding | 1 µM | 87%
CCN1CCN(Cc2ccc(C(=O)Nc3ccc(C)c(Oc4ccc5c(c4)CC(=O)N5)c3)cc2C(F)(F)F)CC1 | binding, competition with immobilised ligand | 1 µM | 100%
COc1cnc(Nc2cccc(S(N)(=O)=O)c2)nc1N1CCN(c2ccccc2)C(=O)C1 | binding, competition with immobilised ligand | 1 µM | 100%
O=C(Nc1c[nH]nc1C(=O)NC1CCNCC1)c1cc(F)cc(F)c1 | binding, competition with immobilised ligand | 1 µM | 38%
CN(C)c1nccc(-c2cnc3ncccn23)n1 | binding | 1 µM | 100%
O=C(Nc1cccnn1)N1CCC(=Cc2cccc(Oc3ccc(C(F)(F)F)cn3)c2)CC1 | cell-free assay, competition with immobilised ligand | 1 µM | 98%
N[C@H]1CCN(c2nccc(-c3cnn4ncccc34)n2)C1 | binding | 1 µM | 0%
Cc1cnc(Nc2ccc(C(=O)N3CCC(N4CCCC4)CC3)cc2)nc1-c1cc2ccccc2s1 | binding, competition with immobilised ligand | 1 µM | 13%
C[C@@H](c1cccc(C#N)c1)n1cc(Cl)cc(C(N)=O)c1=N | cell-free assay, competition with immobilised ligand | 1 µM | 94%
CN(C)c1ncc(F)c(-c2cnn3ncccc23)n1 | binding | 1 µM | 100%
CN1CCN(c2cnc3c(C4CCN(C(=O)c5ccc(OC(F)(F)F)cc5N)CC4)ncnc3c2)CC1 | cell-free assay, competition with immobilised ligand | 1 µM | 100%
c1cncc(-c2cccc(Nc3nccc(NC4CCCCC4)n3)c2)c1 | binding, competition with immobilised ligand | 10 µM | 40%
Cc1c[nH]c2nccc(Oc3c(F)cc(Nc4cc(Cl)nc(N)n4)cc3F)c12 | cell-free assay, competition with immobilised ligand | 0.1 µM | 100%
Nc1ncc2c(n1)-c1c([nH]c3ccc(C#CC4CC4)cc13)CCCC2 | binding, competition with immobilised ligand | 1 µM | 100%
Cc1noc([C@H]2C[C@@H](c3ccc(C(F)(F)F)cc3)CN(C(=O)N3CCS(=O)(=O)C3)C2)n1 | cell-free assay, competition with immobilised ligand | 1 µM | 100%
C[C@H]1CCN(c2nccc(-c3cnn4ncccc34)n2)C1 | binding | 1 µM | 100%
CNC(=O)[C@@H]1CC[C@@H](n2c(-c3ccc4cnccc4c3)nc3ccc(C(=O)NCc4cccc(C(N)=O)c4)cc32)C1 | binding, competition with immobilised ligand | 1 µM | 97%
CNC(=O)Nc1ccc2c(c1)CC[C@@]21OC(=O)N(CC(=O)N(Cc2ccc(F)cc2)[C@@H](C)C(F)(F)F)C1=O | cell-free assay, competition with immobilised ligand | 1 µM | 86%
Cc1cnn2ncc(-c3ccnc(N(C)C)n3)c2c1 | binding | 1 µM | 98%
